For 31 compounds, IC50, F and bioavailability results are on record in ChEMBL document CHEMBL1127545, “Synthesis, oral bioavailability determination, and in vitro evaluation of prodrugs of the antiviral agent 9-[2-(phosphonomethoxy)ethyl]adenine (PMEA)” (J Med Chem, 1994).

For data set [1], the system named is Vero. Put plainly: Concentration that reduced plaque formation by 50% was measured in HSV-2 infected vero cells in vitro. In kind it is functional, cell-based. The settings on record: Chlorocebus sabaeus. Put shortly: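 Plaque reduction assay against HSV-2 strain G in infected Vero cells. IC50 taken as the concentration giving 50% reduction in plaque formation.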

Data set [2] is described as follows: Bioavailability in rat of PMEA prodrug. In kind it is ADME, organism-based. The settings on record: in vivo. Put shortly:
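Male rats fasted 12-18 h, three per route. Reference: parent phosphonate iv bolus 30 mg/kg in normal saline via tail vein. Oral: parent at 30 mg/kg in 5% DMSO/water by gastric intubation; prodrugs as 5% DMSO/water solutions at 24-43 mg/kg PMEA equivalents. Urine collected 0-24 and 24-48 h in metabolism cages. PMEA measured by reversed-phase HPLC with fluorometric detection. Bioavailability = dose-normalized 0-48 h urinary PMEA, oral vs iv.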

A short description of data set [3]: Oral bioavailability of compound in monkey. In kind it is ADME, organism-based. As to conditions: simiiformes, in vivo, read-out: Bioavailabiility.
Data set [4] is described as follows: Oral bioavailability of compound in rat. As to conditions: in vivo, read-out: Bioavailabiility. In kind it is ADME, organism-based. The procedure, abridged:
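Fasted (12-18 h) male rats, three per route. Prodrugs were given by gastric intubation in 5% DMSO/water at 24-43 mg/kg PMEA equivalents. The reference was PMEA 30 mg/kg as an iv tail-vein bolus in saline. Urine was collected 0-24 and 24-48 h in metabolism cages and PMEA quantified by reversed-phase HPLC with fluorometric detection. Bioavailability is dose-normalized 0-48 h urinary PMEA, oral versus iv.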

Each structure is given as a SMILES string. Some results are limits rather than exact numbers.

A word on the IC50: it is the concentration that inhibits the measured activity by half. In turn, `CCOP(=O)(COCCn1cnc2c(N)ncnc21)OCC` had an IC50 in data set [1] greater than 300 µM. In addition, the F in data set [2] came to 42%.

For `CC(C)OP(=O)(O)COCCn1cnc2c(N)ncnc21`, in data set [2], the F amounted to 5%.

Consider `CC(C)OP(=O)(COCCn1cnc2c(N)ncnc21)OC(C)C`, for which the F in data set [2] was determined as 44.4%.

As for `CC(C)COP(=O)(COCCn1cnc2c(N)ncnc21)OCC(C)C`, the F in data set [2] is listed as 0%.

Consider `CCN(CC)C(=O)COP(=O)(O)COCCn1cnc2c(N)ncnc21`, for which, in data set [2], the F is 3.5%.

`Nc1ncnc2c1ncn2CCOCP(=O)(Oc1ccccc1)Oc1ccccc1` showed an IC50 in data set [1] of 77 µM. In addition, in data set [2], the F is given as 11.1%.

For the compound `CC(C)CCOP(=O)(COCCn1cnc2c(N)ncnc21)OCCC(C)C`, the F in data set [2] turned out to be 0.5%.

As for `COP(=O)(COCCn1cnc2c(N)ncnc21)OC`, the F in data set [2] was 0%.

In the case of `Nc1ncnc2c1ncn2CCOCP(=O)(O)OCc1ccc([N+](=O)[O-])cc1`, the F in data set [2] is given as 1.9%.

As to `CC(C)(CO)COP(=O)(O)COCCn1cnc2c(N)ncnc21`, the F in data set [2] came out at 0%.

With `Nc1ncnc2c1ncn2CCOCP(=O)(O)OCC(Cl)(Cl)Cl`, the F in data set [2] was determined as 2.5%.

`CCOP(=O)(O)COCCn1cnc2c(N)ncnc21` gave an IC50 in data set [1] greater than 300 µM. For the same compound, in data set [2], the F was 0%.

As to `Nc1ncnc2c1ncn2CCOCP(=O)(OCc1ccc([N+](=O)[O-])cc1)OCc1ccc([N+](=O)[O-])cc1`, in data set [2], the F turned out to be 1.7%.

As to `Nc1ncnc2c1ncn2CCOCP(=O)(OCC(Cl)(Cl)Cl)OCC(Cl)(Cl)Cl`, in data set [2], the F stood at 10.6%.

As for `CCN(CC)P(=O)(COCCn1cnc2c(N)ncnc21)N(CC)CC`, the F in data set [2] is reported as 7.2%.

Take `CCC(=O)OCOP(=O)(COCCn1cnc2c(N)ncnc21)OCOC(=O)CC`: the IC50 in data set [1] came out at 0.4 µM.

In data set [1], `CC(C)C(=O)OCOP(=O)(COCCn1cnc2c(N)ncnc21)OCOC(=O)C(C)C` gave an IC50 of less than 0.2 µM.

On to `CCCCCCCCOP(=O)(O)COCCn1cnc2c(N)ncnc21`, for which the F in data set [2] is given as 0.8%.

With `CC1(C)CNP(=O)(COCCn2cnc3c(N)ncnc32)NC1`, the F in data set [2] is given as 5.8%.

Consider `Nc1ncnc2c1ncn2CCOCP(=O)(O)O` [ADEFOVIR], for which the bioavailability in data set [3] was less than 1%; in data set [4], 11%. In addition, 119 µM corresponded to half-maximal inhibition in data set [1] (IC50). In data set [2], the F is listed as 7.8%.

Regarding `CC(=O)OCC(=O)COC(C)=O`, the F in data set [2] was 5.8%.

As for `Nc1ncnc2c1ncn2CCOCP(=O)(O)Oc1ccccc1`, in data set [1], the IC50 is 95 µM. Besides, the F in data set [2] amounted to 14%.

`Nc1ncnc2c1ncn2CCOCP1(=O)OCCCO1`: the F in data set [2] amounted to 0.7%.

`CCOP(=O)(COCCn1cnc2c(N)ncnc21)OCOC(=O)C(C)(C)C` (stereo not given): the F in data set [2] was 34.9%.

`COP(=O)(O)COCCn1cnc2c(N)ncnc21`: in data set [2], the F was found to be 1.4%.

For `CC(C)(CN)CNP(=O)(O)COCCn1cnc2c(N)ncnc21`, in data set [2], the F was 10.6%.

For the compound `CCN(CC)C(=O)COP(=O)(COCCn1cnc2c(N)ncnc21)OCOC(=O)C(C)(C)C` (stereo not given), the F in data set [2] came out at 2.2%.

`CC(C)(C)C(=O)OCOP(=O)(COCCn1cnc2c(N)ncnc21)OCOC(=O)C(C)(C)C` [ADEFOVIR DIPIVOXIL] displayed an IC50 in data set [1] of 0.6 µM. Also, the F in data set [2] came out at 17.3%.

In the case of `CC1(C)COP(=O)(COCCn2cnc3c(N)ncnc32)OC1`, in data set [2], the F is 0%.

As for `Nc1ncnc2c1ncn2CCOCP(=O)(O)OCC(F)(F)CO`, in data set [2], the F was 3.5%.

The compound `CC(C)(C)C(=O)OCOP(=O)(O)COCCn1cnc2c(N)ncnc21` yielded an IC50 in data set [1] of 22 µM. Besides, the F in data set [2] worked out at 6.5%.
